Values after ≈ are worked out from the molar mass of the structure shown. Active and inactive are the calls of the source. The rule behind the calls is not given here.
How the values were obtained:
Staphylococcus aureus [1] = experiment: Antibacterial activity against methicillin-resistant Staphylococcus aureus CMAH 0430 by broth microdilution method; format: functional
Procedure, shortened: (§1)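 MIC and MBC by broth microdilution following NCCLS recommendations; values given in µg/mL.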

Escherichia coli = experiment: Antibacterial activity against Escherichia coli ATCC 25922 by broth microdilution method; format: functional; procedure, shortened: as §1
Staphylococcus aureus [2] = experiment: Antibacterial activity against methicillin-resistant Staphylococcus aureus CMAH 0504 by broth microdilution method; format: functional; procedure, shortened: as §1
Staphylococcus aureus [3] = experiment: Antibacterial activity against methicillin-susceptible Staphylococcus aureus ATCC 25923 by broth microdilution method; format: functional; procedure, shortened: as §1
Staphylococcus aureus [4] = experiment: Antibacterial activity against methicillin-resistant Staphylococcus aureus CMAH 0515 by broth microdilution method; format: functional; procedure, shortened: as §1
Staphylococcus aureus [5] = experiment: Antibacterial activity against methicillin-resistant Staphylococcus aureus CMAH 0430 by disk diffusion method; format: functional
Staphylococcus aureus [6] = experiment: Antibacterial activity against methicillin-resistant Staphylococcus aureus CMAH 0504 at 10 ug/ml after 20 to 30 mins; format: functional, organism-based
Procedure, shortened: (§2)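 Time-kill assay. Mid-log cultures were diluted in Mueller–Hinton broth to a final inoculum of 3-5 × 10^5 cells/mL and incubated at 30 °C with 5, 10, 15 µg/mL (S. aureus ATCC 25923) or 2.5, 5, 10 µg/mL (MRSA CMAH 0504), alongside a drug-free growth control. Samples were washed, plated on MH agar and incubated 24 h at 30 °C for colony counts. Three independent experiments, each in triplicate.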

Staphylococcus aureus [7] = experiment: Antibacterial activity against methicillin-susceptible Staphylococcus aureus ATCC 25923 at 15 ug/ml after 40 mins; format: functional, organism-based; procedure, shortened: as §2
Staphylococcus aureus [8] = experiment: Antibacterial activity against methicillin-resistant Staphylococcus aureus CMAH 0504 at 30 ug/ml by disk diffusion method; format: functional; conditions: read-out: IZ
[9] = Toxicity in human erythrocytes assessed as hemolytic activity at 2000 ug/ml after 1 hr; format: cell-based, Erythrocyte; conditions: read-out: Activity
Procedure, shortened: (§3)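 Human heparinised erythrocytes, PBS-washed, were used at about 1.0 × 10^9 cells/mL and mixed 1:1 with compound (1-2000 µg/mL) for 1 h at 37 °C. After centrifugation, supernatant OD540 was read. PBS set 0% lysis and 0.1% Triton X-100 set 100% lysis. Triplicates, confirmed in three independent experiments.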

Staphylococcus aureus [10] = experiment: Antibacterial activity against methicillin-resistant Staphylococcus aureus CMAH 0515 by disk diffusion method; format: functional
Bacillus subtilis = experiment: Antibacterial activity against Bacillus subtilis ATCC 6633 by broth microdilution method; format: functional; procedure, shortened: as §1
[11] = Toxicity in human erythrocytes assessed as hemolytic activity at 1000 ug/ml after 1 hr; format: cell-based, Erythrocyte; conditions: read-out: Activity; procedure, shortened: as §3
Staphylococcus aureus [12] = experiment: Antibacterial activity against Staphylococcus aureus by disk diffusion method; format: functional
Micrococcus luteus = experiment: Antibacterial activity against Micrococcus luteus CMCC(B)28001 by broth microdilution method; format: functional; procedure, shortened: as §1
Pseudomonas aeruginosa = experiment: Antibacterial activity against Pseudomonas aeruginosa ATCC 27853 by broth microdilution method; format: functional; procedure, shortened: as §1
[13] = Toxicity in human erythrocytes assessed as hemolytic activity at 500 ug/ml after 1 hr; format: cell-based, Erythrocyte; conditions: read-out: Activity; procedure, shortened: as §3
[14] = Toxicity in human erythrocytes assessed as hemolytic activity at 250 ug/ml after 1 hr; format: cell-based, Erythrocyte; conditions: read-out: Activity; procedure, shortened: as §3

| SMILES | MBC (Staphylococcus aureus [1]) | MIC (Staphylococcus aureus [1]) | MBC (Staphylococcus aureus [2]) | MIC (Staphylococcus aureus [2]) | MBC (Staphylococcus aureus [3]) | MIC (Staphylococcus aureus [3]) | MBC (Staphylococcus aureus [4]) | MIC (Staphylococcus aureus [4]) | inhibition zone (IZ) (Staphylococcus aureus [5]) | zone of inhibition at 30 µg/mL (Staphylococcus aureus [8]) | hemolysis at 1 h, 2000 ug/ml [9] | inhibition zone (IZ) (Staphylococcus aureus [10]) | MBC (Bacillus subtilis) | MIC (Bacillus subtilis) | hemolysis at 1 h, 1000 ug/ml [11] | inhibition zone (IZ) (Staphylococcus aureus [12]) | MBC (Micrococcus luteus) | MIC (Micrococcus luteus) | hemolysis at 1 h, 500 ug/ml [13] | hemolysis at 1 h, 250 ug/ml [14] | also measured |
| --- | --- | --- | --- | --- | --- | --- | --- | --- | --- | --- | --- | --- | --- | --- | --- | --- | --- | --- | --- | --- | --- |
| C=CC1C[N+]2(CC(=O)c3cccc4ccccc34)CCC1CC2[C@H](O)c1ccnc2ccc(OC)cc12.[Br-] (stereo partly specified) | 1.56 µg/mL | 0.39 µg/mL | 1.56 µg/mL | 0.78 µg/mL | 3.13 µg/mL | 1.56 µg/mL | 1.56 µg/mL | 0.39 µg/mL | 26 mm | 23 mm | 55% | 25 mm | 6.25 µg/mL | 3.13 µg/mL | 17% | 26 mm | 3.13 µg/mL | 3.13 µg/mL | 9% | 0% | MBC (Escherichia coli): 100 µg/mL; MIC (Escherichia coli): 50 µg/mL; Activity (Staphylococcus aureus [6]): Active; Activity (Staphylococcus aureus [7]): inactive; MIC (Pseudomonas aeruginosa): 100 µg/mL |
| C=C[C@H]1CN2CC[C@H]1C[C@H]2[C@H](O)c1ccnc2ccc(OC)cc12 |  |  |  |  |  |  |  |  |  |  |  |  |  |  |  |  |  |  |  |  | Activity (Staphylococcus aureus [1]): inactive; Activity (Staphylococcus aureus [2]): inactive; Activity (Staphylococcus aureus [3]): inactive; Activity (Staphylococcus aureus [4]): inactive |
| C=CC1C[N+]2(CC(=O)c3ccc(Br)cc3)CCC1CC2[C@H](O)c1ccnc2ccc(OC)cc12.[Br-] (stereo partly specified) | 6.25 µg/mL | 3.13 µg/mL | 12.5 µg/mL | 6.25 µg/mL | 6.25 µg/mL | 3.13 µg/mL | 6.25 µg/mL | 3.13 µg/mL | 23 mm | 22 mm | 25% | 22 mm | 6.25 µg/mL | 3.13 µg/mL | 7% | 24 mm | 6.25 µg/mL | 6.25 µg/mL | 0% | 0% | MIC (Escherichia coli): 100 µg/mL; MIC (Pseudomonas aeruginosa): 100 µg/mL |
| CC1(C)S[C@@H]2[C@H](NC(=O)[C@H](N)c3ccccc3)C(=O)N2[C@H]1C(=O)O [AMPICILLIN] |  |  |  |  | 0.78 µg/mL (≈ 2.23 µM) | 0.39 µg/mL (≈ 1.12 µM) |  |  |  |  |  |  | 0.39 µg/mL (≈ 1.12 µM) | 0.39 µg/mL (≈ 1.12 µM) |  | 34 mm | 0.78 µg/mL (≈ 2.23 µM) | 0.39 µg/mL (≈ 1.12 µM) |  |  | MBC (Escherichia coli): 100 µg/mL (≈ 286 µM); MIC (Escherichia coli): 50 µg/mL (≈ 143 µM) |
| C=C[C@H]1C[N@@]2CC[C@H]1C[C@H]2[C@H](O)c1ccnc2ccc(OC)cc12 [QUININE] |  |  |  |  |  |  |  |  |  |  | 0% |  |  |  | 0% |  |  |  | 0% | 0% |  |
| CCC(=O)O[C@@H]1CC(=O)O[C@H](C)C/C=C/C=C/[C@H](O)[C@H](C)C[C@H](CC=O)[C@H](O[C@@H]2O[C@H](C)[C@@H](O[C@H]3C[C@@](C)(O)[C@@H](OC(=O)CC)[C@H](C)O3)[C@H](N(C)C)[C@H]2O)[C@H]1OC [MIDECAMYCIN] |  |  |  |  |  |  |  |  |  |  |  |  |  |  |  | 27 mm |  |  |  |  |  |
| NC[C@H]1O[C@H](O[C@H]2[C@H](O)[C@@H](O[C@H]3O[C@H](CO)[C@@H](O)[C@H](N)[C@H]3O)[C@H](N)C[C@@H]2N)[C@H](O)[C@@H](O)[C@@H]1O [KANAMYCIN] |  |  |  |  | 0.78 µg/mL (≈ 1.61 µM) | 0.39 µg/mL (≈ 0.805 µM) |  |  |  |  |  |  | 6.25 µg/mL (≈ 12.9 µM) | 6.25 µg/mL (≈ 12.9 µM) |  | 28 mm | 0.39 µg/mL (≈ 0.805 µM) | 0.39 µg/mL (≈ 0.805 µM) |  |  | MBC (Escherichia coli): 0.39 µg/mL (≈ 0.805 µM); MIC (Escherichia coli): 0.39 µg/mL (≈ 0.805 µM) |
| C=CC1C[N+]2(CC(=O)c3ccc(Cl)cc3)CCC1CC2[C@H](O)c1ccnc2ccc(OC)cc12 (stereo partly specified) |  |  |  |  |  |  |  |  |  |  |  |  |  |  |  |  |  |  |  |  | Activity (Staphylococcus aureus [1]): inactive; Activity (Staphylococcus aureus [2]): inactive; Activity (Staphylococcus aureus [3]): inactive; Activity (Staphylococcus aureus [4]): inactive |
| CN(C)[C@@H]1C(O)=C(C(N)=O)C(=O)[C@@]2(O)C(O)=C3C(=O)c4c(O)cccc4[C@@](C)(O)[C@H]3C[C@@H]12 [TETRACYCLINE] |  |  |  |  |  |  |  |  | 15 mm | 17 mm |  | 17 mm |  |  |  | 14 mm |  |  |  |  |  |
| CN[C@H](CC(C)C)C(=O)N[C@H]1C(=O)N[C@@H](CC(N)=O)C(=O)N[C@H]2C(=O)N[C@H]3C(=O)N[C@H](C(=O)N[C@H](C(=O)O)c4cc(O)cc(O)c4-c4cc3ccc4O)[C@H](O)c3ccc(c(Cl)c3)Oc3cc2cc(c3O[C@@H]2O[C@H](CO)[C@@H](O)[C@H](O)[C@H]2O[C@H]2C[C@](C)(N)[C@H](O)[C@H](C)O2)Oc2ccc(cc2Cl)[C@H]1O [VANCOMYCIN] |  |  |  |  |  |  |  |  | 24 mm | 22 mm |  | 24 mm |  |  |  | 23 mm |  |  |  |  |  |
| C=CC1C[N+]2(CC(=O)c3ccccc3)CCC1CC2[C@H](O)c1ccnc2ccc(OC)cc12.[Br-] (stereo partly specified) | 25 µg/mL | 12.5 µg/mL | 25 µg/mL | 12.5 µg/mL | 25 µg/mL | 12.5 µg/mL | 25 µg/mL | 12.5 µg/mL |  |  | 5% |  | 25 µg/mL | 25 µg/mL | 0% |  | 12.5 µg/mL | 6.3 µg/mL | 0% | 0% |  |
| C[C@H]1COc2c(N3CCN(C)CC3)c(F)cc3c(=O)c(C(=O)O)cn1c23.C[C@H]1COc2c(N3CCN(C)CC3)c(F)cc3c(=O)c(C(=O)O)cn1c23.O [LEVOFLOXACIN] |  |  |  |  |  |  |  |  |  |  |  |  |  |  |  | 32 mm |  |  |  |  |  |
| Cc1nnc(SCC2=C(C(=O)O)N3C(=O)[C@@H](NC(=O)Cn4cnnn4)[C@H]3SC2)s1 [CEFAZOLIN] |  |  |  |  |  |  |  |  | 2 mm |  |  |  |  |  |  | 30 mm |  |  |  |  |  |
| C=CC1C[N+]2(CC(=O)c3ccc(OC)cc3)CCC1CC2[C@H](O)c1ccnc2ccc(OC)cc12.[Br-] (stereo partly specified) | 50 µg/mL | 25 µg/mL | 50 µg/mL | 25 µg/mL | 12.5 µg/mL | 12.5 µg/mL | 50 µg/mL | 25 µg/mL |  |  | 0% |  | 25 µg/mL | 12.5 µg/mL | 0% |  | 12.5 µg/mL | 12.5 µg/mL | 0% | 0% |  |
| C=CC1C[N+]2(CC(=O)c3ccc([N+](=O)[O-])cc3)CCC1CC2[C@H](O)c1ccnc2ccc(OC)cc12.[Br-] (stereo partly specified) | 50 µg/mL | 50 µg/mL | 50 µg/mL | 50 µg/mL | 50 µg/mL | 25 µg/mL | 50 µg/mL | 50 µg/mL |  |  | 0% |  | 50 µg/mL | 25 µg/mL | 0% |  | 50 µg/mL | 25 µg/mL | 0% | 0% |  |
| O=C(N[C@H](CO)[C@H](O)c1ccc([N+](=O)[O-])cc1)C(Cl)Cl [CHLORAMPHENICOL] |  |  |  |  |  |  |  |  | 27 mm | 26 mm |  | 27 mm |  |  |  | 32 mm |  |  |  |  |  |
